For 43 compounds, inhibition, selectivity ratio and EC50 results are on record in ChEMBL document CHEMBL3616431, “Exploring the 3-piperidin-4-yl-1H-indole scaffold as a novel antimalarial chemotype” (Eur J Med Chem, 2015).

The subject of series [1] is Plasmodium falciparum. The experiment in a line: Antimalarial activity against chloroquine-resistant Plasmodium falciparum Dd2 infected in human erythrocyte assessed as growth inhibition at 5 uM by SYBR Green-1 assay. In kind it is functional. In outline: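 Erythrocytic-stage P. falciparum Dd2 growth inhibition at a fixed 5 µM single concentration. Synchronized ring-stage parasites in RPMI-1640 with 0.5% AlbuMAX II, 1.0% hematocrit, 1.0% initial parasitemia. Incubated 72 h under standard culture conditions, then stained with SYBR Green I (1:5,000). Fluorescence read at ex 494 nm, em 530 nm after room-temperature storage.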

The nature of series [2]: Selectivity index, ratio of EC50 for human HepG2A16 cells to EC50 for chloroquine-sensitive Plasmodium falciparum 3D7 infected in human erythrocyte. In kind it is toxicity. The settings on record: read-out: Ratio EC50. An outline of the steps: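 Selectivity index computed as HepG2 A16 MTT EC50 (48 h exposure) divided by P. falciparum 3D7 EC50 (72 h SYBR Green I assay).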

Series [3] deals with Plasmodium falciparum. Briefly: Antimalarial activity against chloroquine-sensitive Plasmodium falciparum 3D7 infected in human erythrocyte assessed as growth inhibition by SYBR Green-1 assay. The series is classed as functional, organism-based. An outline of the steps: (§1)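 Dose-response EC50 against Dd2 and 3D7. Synchronized ring-stage parasites in RPMI-1640 with 0.5% AlbuMAX II, 1.0% hematocrit, 1.0% initial parasitemia. Triplicate 12-point 2-fold serial dilutions, incubated 72 h under standard culture conditions. Read-out by SYBR Green I (1:5,000) fluorescence, ex 494/em 530 nm. EC50 by non-linear regression after background subtraction and normalization.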

The subject of series [4] is Plasmodium falciparum. Briefly: Antimalarial activity against chloroquine-resistant Plasmodium falciparum Dd2 infected in human erythrocyte assessed as growth inhibition by SYBR Green-1 assay. In kind it is functional, organism-based. An outline of the steps:
as §1

Series [5] relates to HepG2. Briefly: Cytotoxicity against human HepG2A16 cells after 48 hrs by MTT assay. In kind it is cell-based. To be noted: HepG2A16, 48 h. An outline of the steps: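 HepG2 A16 cells seeded at 1 × 10^4 cells/well, adhered overnight. Exposed to seven ten-fold dilutions (100 µM–1 nM); drug-free medium as negative control. Medium with compound renewed at 24 h, total 48 h. MTT (5 mg/mL stock in PBS) added for 3 h, then supernatant removed and acidified isopropanol added for read-out.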

The nature of series [6]: Selectivity index, ratio of EC50 for human HepG2A16 cells to EC50 for chloroquine-resistant Plasmodium falciparum Dd2 infected in human erythrocyte. The series is classed as toxicity. The settings on record: read-out: Ratio EC50. An outline of the steps: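 Selectivity index computed as HepG2 A16 MTT EC50 (48 h exposure) divided by P. falciparum Dd2 EC50 (72 h SYBR Green I assay).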

Series [7] concerns Plasmodium falciparum. Briefly: Antimalarial activity against chloroquine-sensitive Plasmodium falciparum 3D7. The series is classed as functional, organism-based.
The subject of series [8] is HepG2. Briefly: Cytotoxicity against human HepG2A16 cells. In kind it is cell-based. An outline of the steps:
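HepG2 A16 cells seeded at 1 × 10^4 cells/well and left to adhere overnight. Exposed to 7 ten-fold dilutions (100 µM–1 nM), drug-free medium as negative control. Medium with compound renewed at 24 h, total 48 h exposure. Viability by MTT (5 mg/mL stock in PBS, 3 h), formazan dissolved in acidified isopropanol; EC50 reported.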

As usually defined, the inhibition is the relative decrease from the control value, in per cent. With `CC(=O)N1CCC(c2c[nH]c3ccccc23)CC1`, in series [1], the inhibition at 5 µM is below 10%.

For the compound `c1ccc2c(C3CCNCC3)c[nH]c2c1`, the inhibition at 5 µM in series [1] is below 10%.

Regarding `c1ccc2c(C3CCN(CC4CCNCC4)CC3)c[nH]c2c1`, the inhibition at 5 µM in series [1] is below 10%.

`Cc1c(CN2CCC(c3c[nH]c4ccccc34)CC2)c(=O)n(-c2ccccc2)n1C`: the inhibition at 5 µM in series [1] is below 10%.

With `CC(=O)n1cc(CN2CCC(c3c[nH]c4ccccc34)CC2)c2ccccc21`, in series [1], the inhibition at 5 µM turned out to be 70%.

As for `Oc1cccc2ccc(CN3CCC(c4c[nH]c5ccccc45)CC3)nc12`, in series [1], the inhibition at 5 µM is below 10%.

For `c1ccc2c(C3CCN(Cc4csc5ccccc45)CC3)c[nH]c2c1`, the inhibition at 5 µM in series [1] was 16%.

Regarding `c1ccc(CN2CCC(c3c[nH]c4ccccc34)CC2)cc1`, the inhibition at 5 µM in series [1] amounted to 15%.

As for `Cc1ccccc1CN1CCC(c2c[nH]c3ccccc23)CC1`, the inhibition at 5 µM in series [1] came out at 11%.

As to `COc1cc(O)cc(OC)c1CN1CCC(c2c[nH]c3ccccc23)CC1`, the inhibition at 5 µM in series [1] is below 10%.

Take `OCCOc1cccc(CN2CCC(c3c[nH]c4ccccc34)CC2)c1`: the inhibition at 5 µM in series [1] was below 10%.

Turning to `COc1cc(Cl)c(CN2CCC(c3c[nH]c4ccccc34)CC2)c(Cl)c1OC`, the inhibition at 5 µM in series [1] is below 10%.

Regarding `Fc1ccc(CN2CCC(c3c[nH]c4ccccc34)CC2)cc1`, the inhibition at 5 µM in series [1] turned out to be 14%.

As to `FC(F)(F)c1ccc(CN2CCC(c3c[nH]c4ccccc34)CC2)cc1`, the inhibition at 5 µM in series [1] is below 10%.

Take `O=Cc1ccc(CN2CCC(c3c[nH]c4ccccc34)CC2)cc1`: the inhibition at 5 µM in series [1] turned out to be 20%.

As usually defined, the EC50 is the concentration needed to bring the measured effect to its halfway point. Take `c1ccc2c(C3CCN(Cc4ccc(CN5CCC(c6c[nH]c7ccccc67)CC5)cc4)CC3)c[nH]c2c1`: the inhibition at 5 µM in series [1] amounted to 100%. Also, the selectivity ratio in series [2] is 5.75; in series [6], 2.19. The EC50 in series [3] was 80 nM; in series [4] it was 210 nM; in series [5], 460 nM.

Regarding `c1ccc2c(C3CCN(Cc4ccc(CN5CCOCC5)cc4)CC3)c[nH]c2c1`, the inhibition at 5 µM in series [1] was 66%.

Turning to `c1ccc2c(C3CCN(Cc4ccc(CN5CCCCC5)cc4)CC3)c[nH]c2c1`, the inhibition at 5 µM in series [1] worked out at 100%. Moreover, the EC50 in series [3] was 1350 nM; in series [4] it was 2910 nM.

In the case of `c1ccc2c(C3CCN(Cc4ccncc4)CC3)c[nH]c2c1`, the inhibition at 5 µM in series [1] is below 10%.

In the case of `c1csc(CN2CCC(c3c[nH]c4ccccc34)CC2)c1`, the inhibition at 5 µM in series [1] is below 10%.

Turning to `c1ccc2c(C3CCN(CC4CCCCC4)CC3)c[nH]c2c1`, the inhibition at 5 µM in series [1] was below 10%.

In the case of `CC(C)=CCC[C@H](C)CCN1CCC(c2c[nH]c3ccccc23)CC1`, in series [1], the inhibition at 5 µM stood at 17%.

For the compound `O=C(c1ccccc1)N1CCC(c2c[nH]c3ccccc23)CC1`, in series [1], the inhibition at 5 µM is below 10%.

Regarding `COc1ccc(OC)c(C(=O)N2CCC(c3c[nH]c4ccccc34)CC2)c1`, the inhibition at 5 µM in series [1] is below 10%.

For the compound `O=C(c1ccc(F)cc1)N1CCC(c2c[nH]c3ccccc23)CC1`, the inhibition at 5 µM in series [1] was below 10%.

Turning to `O=C(c1cccnc1)N1CCC(c2c[nH]c3ccccc23)CC1`, the inhibition at 5 µM in series [1] was determined as 100%. Moreover, the selectivity ratio in series [2] stood at 3.37; in series [6], 4.33. Moreover, the EC50 stood at 3800 nM in series [3], 2950 nM in series [4] and 12800 nM in series [5].

For `O=C(c1cccs1)N1CCC(c2c[nH]c3ccccc23)CC1`, the inhibition at 5 µM in series [1] is below 10%.

On to `O=C(c1ccncc1)N1CCC(c2c[nH]c3ccccc23)CC1`, for which, in series [1], the inhibition at 5 µM is 14%.

For the compound `O=C(c1ccccn1)N1CCC(c2c[nH]c3ccccc23)CC1`, in series [1], the inhibition at 5 µM was below 10%.

Turning to `O=C(c1cnccn1)N1CCC(c2c[nH]c3ccccc23)CC1`, the inhibition at 5 µM in series [1] is below 10%.

With `O=C(c1ccc(C(=O)N2CCC(c3c[nH]c4ccccc34)CC2)cc1)N1CCC(c2c[nH]c3ccccc23)CC1`, the inhibition at 5 µM in series [1] stood at 80%.

Take `Clc1ccc2nccc(N3CCC(c4c[nH]c5ccccc45)CC3)c2c1`: the inhibition at 5 µM in series [1] amounted to 32%. The selectivity ratio in series [2] stood at 0.67; in series [6] it was 0.85. Besides, the values for the 50% effective concentration (EC50) in series [3], in series [4] and in series [5] were 6300 nM, 5010 nM and 4240 nM, respectively.

Take `O=C(c1ccccc1)N1CCC(C(=O)N2CCC(c3c[nH]c4ccccc34)CC2)CC1`: in series [1], the inhibition at 5 µM is below 10%.

For `COc1cc(OC)cc(C(=O)N2CCC(C(=O)N3CCC(c4c[nH]c5ccccc45)CC3)CC2)c1`, the inhibition at 5 µM in series [1] amounted to 10%.

In the case of `O=C(c1ccc(F)cc1)N1CCC(C(=O)N2CCC(c3c[nH]c4ccccc34)CC2)CC1`, the inhibition at 5 µM in series [1] was below 10%.

As to `O=C(c1cccnc1)N1CCC(C(=O)N2CCC(c3c[nH]c4ccccc34)CC2)CC1`, in series [1], the inhibition at 5 µM was 30%.

Regarding `O=C(c1cccs1)N1CCC(C(=O)N2CCC(c3c[nH]c4ccccc34)CC2)CC1`, the inhibition at 5 µM in series [1] was below 10%.

Regarding `CC(=O)N1CCC(C(=O)N2CCC(c3c[nH]c4ccccc34)CC2)CC1`, the inhibition at 5 µM in series [1] was found to be 10%.

Consider `Clc1ccc2nccc(N3CCC(CN4CCC(c5c[nH]c6ccccc56)CC4)CC3)c2c1`, for which the inhibition at 5 µM in series [1] was 100%. In addition, the EC50 in series [7] is 34 nM; in series [8], above 10000 nM; in series [3], 240 nM; in series [4], 940 nM; in series [5] it was 3860 nM. Further, the selectivity ratio came out at 16.1 in series [2] and 4.1 in series [6].

On to `CCN(CC)Cc1cc(Nc2ccnc3cc(Cl)ccc23)ccc1O` [AMODIAQUINE], for which the EC50 in series [3] amounted to 5.85 nM; in series [4] it was 12.3 nM.

Consider `C[C@H]1[C@H](OC(=O)CCC(=O)O)O[C@@H]2O[C@@]3(C)CC[C@H]4[C@H](C)CC[C@@H]1[C@@]24OO3` [ARTESUNATE], for which the EC50 in series [3] was found to be 1.97 nM; in series [4], 1.76 nM.

As for `O=C1C(O)=C([C@H]2CC[C@H](c3ccc(Cl)cc3)CC2)C(=O)c2ccccc21` [ATOVAQUONE], the figures for the EC50 in series [3] and in series [4] were 0.35 nM and 0.19 nM, respectively.

On to `CCN(CC)CCCC(C)Nc1ccnc2cc(Cl)ccc12` (stereo unspecified) [CHLOROQUINE], for which the EC50 was found to be 23 nM in series [3] and 285 nM in series [4].
